Each structure is given as a SMILES string. “And” between values parts separate entries of the source, which are not always exact repeats. Identical values can stand only once. The source made the active and inactive calls. No cut-off for these calls is given here.

A short description of test [1]: Agonism at turkey erythrocyte P2Y receptor. The class given is functional, Meleagris gallopavo. The method, boiled down: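 Turkey erythrocytes labeled 18–24 h at 37 °C with 2-[3H]myo-inositol in inositol-free DMEM; ghosts made by hypotonic lysis (5 mM Na phosphate pH 7.4, 5 mM MgCl2, 1 mM EGTA). PLC assay: ~175 μg protein ghosts, 1 μM GTPγS, Hepes pH 7.0 medium with 424 μM CaCl2, 2 mM EGTA; 5 min, 30 °C; total [3H]inositol phosphates by anion exchange; K0.5 averaged from 3–8 curves.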

The species named for test [2] is Cavia porcellus. Briefly: Tested for contraction of guinea pig isolated urinary bladder detrusor muscle at 37 degree C; Less potent than or equal to ATP. It counts as functional. The note with it: Muscle tissue.
The species entered for test [3] is Cavia porcellus. Briefly: Tested for contraction of guinea pig vas deferens at 37 degree C; Less potent than or equal to ATP. It counts as functional.
The species named for test [4] is Cavia porcellus. Nature of the test: Tested for relaxation of carbachol-contracted guinea pig taenia coli at 37 degree C; Potency equal to ATP. The class given is functional.
The species named for test [5] is Oryctolagus cuniculus. Nature of the test: Tested for relaxation of carbachol-contracted rabbit mesenteric artery at 37 degree C; Less potent than or equal 2MeSATP. The class given is functional.
Test [6] is filed under the species Oryctolagus cuniculus. Nature of the test: Tested for contraction of rabbit saphenous artery produced by 1 uM alpha,beta-MeATP at 37 degree C; Not active. It counts as functional.
For test [7], the species on record is Oryctolagus cuniculus. Nature of the test: Tested for relaxation of carbachol-contracted rabbit aorta at 37 degree C; More potent than or equal to 2MeSATP. It counts as functional.
For test [8], the species on record is Cavia porcellus. Nature of the test: Tested for contraction of guinea pig vas deferens at 37 degree C; Not active. It counts as functional.
For test [9], the species on record is Cavia porcellus. Briefly: Tested for relaxation of carbachol-contracted guinea pig taenia coli at 37 degree C; More potent than or equal to ATP. It counts as functional.
For test [10], the species on record is Oryctolagus cuniculus. Briefly: Tested for relaxation of carbachol-contracted rabbit mesenteric artery at 37 degree C; More potent than or equal to 2MeSATP. The class given is functional.
Test [11] is filed under the species Oryctolagus cuniculus. Nature of the test: Tested for contraction of rabbit saphenous artery produced by 1 uM alpha,beta-MeATP at 37 degree C. The class given is functional.
The species named for test [12] is Cavia porcellus. Nature of the test: Tested for contraction of guinea pig vas deferens at 37 degree C; Potency equal to ATP. The class given is functional.
Test [13] is filed under the species Cavia porcellus. Nature of the test: Tested for relaxation of carbachol-contracted guinea pig taenia coli at 37 degree C. It counts as functional. The method in brief: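 Carbachol-precontracted guinea pig taenia coli segments in 37 °C organ baths with oxygenated Krebs solution. Tension changes were recorded in response to increasing nucleotide concentrations. At least two determinations. Responses were expressed as % relaxation of the carbachol-induced contraction and reported as pD2. ATP was tested on every preparation.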

Test [14] is filed under the species Oryctolagus cuniculus. Nature of the test: Tested for relaxation of carbachol-contracted rabbit mesenteric artery at 37 degree C; Potency equal to 2MeSATP. The class given is functional.
For test [15], the species on record is Oryctolagus cuniculus. Nature of the test: Tested for contraction of rabbit saphenous artery produced by 1 uM alpha,beta-MeATP at 37 degree C; Potency equal to ATP. It counts as functional.
The species named for test [16] is Oryctolagus cuniculus. Nature of the test: Tested for relaxation of carbachol-contracted rabbit aorta at 37 degree C; Potency equal to 2MeSATP. It counts as functional.
Test [17] is filed under the species Cavia porcellus. Nature of the test: Tested for contraction of guinea pig isolated urinary bladder detrusor muscle at 37 degree C; Potency equal to ATP. It counts as functional. The note with it: Muscle tissue.
For test [18], the species on record is Cavia porcellus. Briefly: Tested for contraction of guinea pig isolated urinary bladder detrusor muscle at 37 degree C; Not active. The following applies: Muscle tissue. The class given is functional.
The species named for test [19] is Cavia porcellus. Briefly: Tested for relaxation of carbachol-contracted guinea pig taenia coli at 37 degree C; Less potent than or equal to ATP. It counts as functional.
The species named for test [20] is Cavia porcellus. Nature of the test: Tested for relaxation of carbachol-contracted guinea pig taenia coli at 37 degree C; Significantly less potent than ATP. The class given is functional.
Test [21] is filed under the species Oryctolagus cuniculus. Briefly: Tested for relaxation of carbachol-contracted rabbit mesenteric artery at 37 degree C; Not active. The class given is functional.
The species entered for test [22] is Oryctolagus cuniculus. Briefly: Tested for relaxation of carbachol-contracted rabbit aorta at 37 degree C; Not active. The class given is functional.

Take `Nc1nc(SCCc2ccc([N+](=O)[O-])cc2)nc2c1ncn2C1O[C@H](COP(=O)(O)O)[C@@H](O)[C@H]1O` (stereo partly drawn): in test [1], the “K 0.5” value was 3000 nM. Moreover, the Relative activity entry in the test filed under Cavia porcellus [2] was “Partially active”; in the test filed under Cavia porcellus [3], “Partially active”; in the test filed under Cavia porcellus [4] it was 6.5; in the test listed under Oryctolagus cuniculus [5], 5.4; in the test listed under Oryctolagus cuniculus [7], 6.1. For the same compound, in the test listed under Oryctolagus cuniculus [6], the Relative activity result was “inactive”.

Consider `C=CCCCCSc1nc(NC)c2ncn(C3O[C@H](COP(=O)(O)OP(=O)(O)OP(=O)(O)O)[C@@H](O)[C@H]3O)c2n1` (stereo partly drawn), for which the “K 0.5” value in test [1] was 26 nM. In the test listed under Cavia porcellus [8], the Relative activity result is “inactive”. The Relative activity entry in the test listed under Cavia porcellus [2] was “Partially active”; in the test filed under Cavia porcellus [9], 7.2; in the test filed under Oryctolagus cuniculus [10], 5.6 and 6; in the test filed under Oryctolagus cuniculus [11], 1.5%.

`Nc1ncnc2c1ncn2[C@@H]1O[C@H](COP(=O)(O)OP(=O)(O)OP(=O)(O)O)[C@@H](O)[C@H]1O` [ADENOSINE TRIPHOSPHATE]: the “K 0.5” value in test [1] was 2800 nM. Also, the Relative activity is listed as 3.5 in the test filed under Cavia porcellus [12], 6.2 in the test filed under Cavia porcellus [13], 6 in the test filed under Oryctolagus cuniculus [14] and 4.5 in the test listed under Oryctolagus cuniculus [16]. Moreover, the Relative activity entry in the test filed under Oryctolagus cuniculus [15] and in the test listed under Cavia porcellus [17] was “Active” in each case.

On to `N#CCCCCCCSc1nc(N)c2ncn(C3O[C@H](COP(=O)(O)O)[C@@H](O)[C@H]3O)c2n1` (stereo partly drawn), for which the “K 0.5” value in test [1] was 37000 nM. The Relative activity result in the test filed under Cavia porcellus [18] and in the test listed under Cavia porcellus [8] was “inactive” in each case. Moreover, the Relative activity in the test listed under Cavia porcellus [19] was 4.4; in the test listed under Oryctolagus cuniculus [10], 6.2; in the test filed under Oryctolagus cuniculus [11], 4.5%.

Consider `C=CCCCCSc1nc(NC)c2ncn(C3O[C@H](COP(=O)(O)O)[C@@H](O)[C@H]3O)c2n1` (stereo partly drawn), for which, in test [1], the “K 0.5” value is recorded as above 100000 nM. For the same compound, the Relative activity result in the test filed under Cavia porcellus [18], in the test filed under Cavia porcellus [8], in the test filed under Oryctolagus cuniculus [21] and in the test filed under Oryctolagus cuniculus [22] was “inactive” in each case. Moreover, the results for the Relative activity entry in the test listed under Cavia porcellus [20] and in the test listed under Oryctolagus cuniculus [11] were “Partially active” and 6.7%, respectively.

The record behind these values is ChEMBL document CHEMBL1127060 (1993).
